Assay outcomes deposited in PubChem by several laboratories.
Only some compounds are listed: those with a hit (about 3% of all), similar ones and a draw of the others.
MEKK3 PB1 HTS: raises or lowers MEK5 binding to the human MEKK3 PB1 domain. 1.4% of 290,000 active. Q99759. binding response (% of control), % at 10 µM. bead-based flow cytometry, Alexa488-MEK5 binding to MEKK3; actives lie on both sides; 0 = blocked by unlabeled MEK5, 100 = vehicle;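 active means binding response more than 3 SD above or below the average of its plate-row segment, actives on both sides; inconclusive means wells at one plate position flagged as instrument error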;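 further: Alexa488 bead fluorescence after subtracting the streptavidin-only scavenger bead signal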
UBC13 inh: blocks human UBC13 polyubiquitin chain formation. TR-FRET. inhibition, % at 20 µM. 0.47% of 330,000 active. AID 485273; in the data active means inhibition above about 45%, passing the limit was not always enough; inconclusive means no clear call, values can overlap the other calls
UCH37 inh: inhibitors of human deubiquitinating enzyme UCH37. Q9Y5K5. purified proteasome/UCH37, Ub-AMC cleavage fluorescence. inhibition, % (concentration not given with the values). 0.33% of 330,000 active. AID 588478;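 active means mean inhibition over replicate wells above about 20%, limit read from the data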;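 further: 0% = compound-free wells with enzyme and 100% = wells lacking proteasome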
Target sequence (Q9Y5K5 whole entry, looked up): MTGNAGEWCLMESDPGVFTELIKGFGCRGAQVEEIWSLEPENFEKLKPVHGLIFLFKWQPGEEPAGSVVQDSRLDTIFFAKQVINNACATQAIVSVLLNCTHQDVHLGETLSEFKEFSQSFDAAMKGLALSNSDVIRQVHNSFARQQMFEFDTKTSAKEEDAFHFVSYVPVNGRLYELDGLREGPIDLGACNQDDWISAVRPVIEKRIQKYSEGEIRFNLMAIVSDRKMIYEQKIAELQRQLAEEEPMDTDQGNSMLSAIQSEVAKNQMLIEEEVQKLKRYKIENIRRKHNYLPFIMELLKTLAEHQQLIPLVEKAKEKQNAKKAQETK
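Material: human UCH37 enzyme supplied as purified proteasome complex. Measure: % inhibition of Ub-AMC cleavage fluorescence. Medium: pH 7.4 Tris-HCl (50 mM) with ovalbumin, ATP-MgCl2, DTT. Times: 30 min preincubation with enzyme, 25 min cleavage at room temperature. Detection: AMC fluorescence intensity at 355/460 nm.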
MEKK2 mut-MEK5: signal of MEK5 binding to mutant human MEKK2 PB1 domain. bead flow cytometry, Alexa488-MEK5 binding to MEKK2 mutant. percent response, % at 10 µM. 0.35% of 290,000 active. AID 1530; in the data active means percent response above about 24%, passing the limit was not always enough
Apaf-1 inh: inhibitors of human Apaf-1 apoptosome; O14727; reconstituted apoptosome caspase-3 activity, DEVD-Rh110 fluorescence; inhibition, % at 20 µM; 0.71% of 330,000 active; AID 489030; active means inhibition of at least 40% at 20 µM;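 further: plate controls were DMSO wells for no effect and DEVD-CHO caspase inhibitor wells for full effect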
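System: reconstituted apoptosome with Apaf-1, cytochrome c, caspase-9, procaspase-3, dATP; Signal: Rh110 fluorescence intensity; Schedule: 30 min compound preincubation, 50 min activation, room temperature; Reagent: cytochrome c trigger plus (Z-DEVD)2-Rh110 caspase-3 substrate.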
MEKK2wt PB1 HTS: raises or lowers MEK5 binding to wildtype human MEKK2 PB1 domain | bead flow cytometry, Alexa488-MEK5 binding to MEKK2 WT; actives lie on both sides | binding response (% of control), % at 10 µM | 1.1% of 290,000 active | AID 1531; in the data active means binding response below about 67% or above about 130%; inconclusive means no clear call, values can overlap the other calls; inactive means in between
* = called active by the depositor; ? = inconclusive; nt = no result shown; [ ] = remark or other dose.

SMILES	MEKK3 PB1 HTS	UBC13 inh	UCH37 inh	MEKK2 mut-MEK5	Apaf-1 inh	MEKK2wt PB1 HTS
CCOC(=O)c1c(C)[nH]c(C(=O)C(C)Sc2ccc(Cl)cc2)c1C (centres undefined)	103	4	2	9	18	100
Cc1ccc(C2OC(=O)C=C2c2ccccc2)cc1 (centres undefined)	nt	-3	24*	nt	-2	nt
C=C1CCC[C@]2(C)C[C@H]3OC(=O)C(CNCC(C)C)[C@H]3CC12 (some centres undefined)	106	1	21*	6	6	106
O=C1c2ccccc2C(=O)N1OCc1ccc(Cl)cc1	107	15	-2	6	8	115
CN1CCN(c2ccc(NC(=O)c3ccc(Oc4ccccc4)cc3)cc2)CC1	100	21	6	27*	17	124
O=S(=O)(O)c1cc(O)c2c(O)c(N=Nc3cc(Cl)ccc3O)c(S(=O)(=O)O)cc2c1	96	-53	34*	-10	9	94
Cc1ccnc(NS(=O)(=O)c2ccc(N3C(=O)c4c(Cl)c(Cl)c(Cl)c(Cl)c4C3=O)cc2)n1	106	8	3	-2	5	99
COc1ccc(-n2nc3ccc(NS(C)(=O)=O)cc3n2)cc1Cl	98	5	-55	8	8	99
COc1ccc(C2=NCCn3nc4cc(OC)ccc4c32)cc1	nt	1	0	nt	14	nt
CN(C)c1ccc(C=NNC(=O)c2nnn(-c3nonc3N)c2CN2CCCCCC2)cc1	nt	nt	-19	nt	nt	nt
NC(=O)c1nc(C(=O)N2CCN(c3ccccc3)CC2)c2ccccc2n1	nt	-6	0	nt	7	nt
Cn1cccc1/C=C1/SC(=S)N(CC(=O)O)C1=O	92	-57	23*	-3	4	96
COc1ccc(OC)c(C=NNC(=O)c2ccc(COc3ccc(C)cc3[N+](=O)[O-])o2)c1	nt	nt	-7	nt	nt	nt
O=C(CNC(=O)c1ccccc1)Nc1cccc(C(F)(F)F)c1	93	3	6	-115	13	43*[inhibitor]
CCOc1ccc(-c2csc(C3COc4ccccc4O3)n2)cc1 (centres undefined)	98	-11	1	3	-3	102
COC(=O)C(C)n1cnc2c(cnn2-c2ccc(Cl)cc2)c1=O (centres undefined)	100	8	30*	-2	8	97
CCOC(=O)Cc1csc(NC(=O)c2c(O)c3c(n(CC(C)C)c2=O)CCCC3)n1	100	-10	0	2	-1	-3.0*
Cc1nc2cc(S(=O)(=O)N(C)C)ccc2n1-c1ccccc1	101	0	5	4	10	106
O=C(NCc1cccnc1)C(=NO)c1ccccc1	nt	nt	3	nt	nt	nt
S=C(NCCc1ccccc1)N1CCc2ccccc2C1	89	1	22*	-13	9	80
CC1(C)CC(=O)C(C#N)=C(NCCCO)C1	89	-2	3	-3	-5	90
O=C(O)CCCN1C(=O)/C(=C/C=C/c2ccco2)SC1=S	98	44	20*	-2	37	91
CCCCN1C(=O)C2(NNc3ccccc3O2)c2ccccc21 (centres undefined)	108	-24	5	20	14	54*
CCOC(=O)c1c(C)[nH]c(N=Nc2cc(C(=O)O)cc(C(=O)O)c2)c1C	84	-2	24*	-3	-2	86
C(=N\NC1=Nc2cccc3cccc1c23)/c1ccccn1	95	nt	nt	1	nt	8.0*
COc1ccc(-c2cnc(N)n2CC2CCCO2)cc1 (centres undefined)	97	10	-7	3	-1	-6.0*
O=C(Nc1ccccc1C(=O)Nc1nncs1)c1ccccc1	86	13	-37	-19	-11	87
COC(=O)C1CCN(c2ccc([N+](=O)[O-])cc2)CC1	90	-19	9	-3	-6	94
